“And” between values parts separate entries of the source, which are not always exact repeats. Equal entries are not always repeated.
How the values were obtained:
[1] = test system: Rattus norvegicus; assay: Percentage inhibition on venous stasis thrombosis in the rat at 0.1 dose (mg/kg); format: functional
Method in brief: (§1)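 Rat acute venous stasis. The vessel was excised after 10 min and the thrombus weighed. Compound was dosed iv 2 min or sc 1 h before stasis. Result is % inhibition of mean control thrombus weight relative to placebo, mean ± SEM, n = 5.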

[2] = test system: Rattus norvegicus; assay: Percentage inhibition on venous stasis thrombosis in the rat at 2.0 dose (mg/kg); format: functional; method in brief: as §1
[3] = test system: Rattus norvegicus; assay: Percentage inhibition on the platelet accumulation in the rat model of Arterial thrombosis at 3.0 dose (mg/kg); format: functional
Method in brief: (§2)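 Rat dorsal aorta injury model. Rats received 111In-labelled platelets 24 h and 125I-fibrinogen 10 min before injury. The aorta was clamped with modified forceps for 1 min, then blood flowed 45 min. The vessel was excised, washed in 5% citrate and gamma-counted, and counts were converted to mg blood equivalents. Dosing was iv 1 min or sc 1 h before clamping. Result is % inhibition versus placebo accumulation, mean ± SEM, n = 5.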

[4] = TThe compound was evaluated for the APTT value expressed as multiplies of control and was measured at the termination of the experiment (45 min later) in the rat model of arterial thrombosis at 10.0d ose (mg/kg); format: functional
Method in brief: (§3)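 Rat arterial thrombosis model with sc dosing 1 h before clamping the dorsal aorta. Blood was taken via carotid cannula into one-tenth volume 3.8% trisodium citrate just before clamping and at termination, 45 min later. APTT was measured on plasma and expressed as a multiple of control, mean ± SEM, n = 5.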

[5] = test system: Rattus norvegicus; assay: Percentage inhibition on venous stasis thrombosis in the rat at 6.0 dose (mg/kg); format: functional; method in brief: as §1
[6] = test system: Rattus norvegicus; assay: Percentage inhibition on the platelet accumulation in the rat model of Arterial thrombosis at 0.3 dose (mg/kg); format: functional; method in brief: as §2
[7] = test system: Rattus norvegicus; assay: Percentage inhibition on the f fibrinogen accumulation in the rat model of Arterial thrombosis at 2.0 dose (mg/kg); format: functional; method in brief: as §2
[8] = The compound was evaluated for the dose to double the control plasma APTT value in the human plasma; format: functional
Method in brief: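 Human blood was anticoagulated with one-tenth volume 3.8% trisodium citrate and centrifuged at 1300g for 20 min to give platelet-poor plasma. Plasma was spiked with compound at 0 to about 150 μM. It was activated 5 min at 37 °C with bovine cephalin (ellagic acid) reagent, and clotting was started with 20 mM CaCl2. Clot time was read on a coagulometer. Concentration doubling APTT was read from a concentration–APTT plot.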

[9] = The compound was evaluated for the APTT value expressed as multiplies of control and was measured at the termination of the experiment (45 min later) in the rat model of arterial thrombosis at 3.0 dose (mg/kg); format: functional; method in brief: as §3
[10] = test system: Rattus norvegicus; assay: Percentage inhibition on the f fibrinogen accumulation in the rat model of Arterial thrombosis at 3.0 dose (mg/kg); format: functional; method in brief: as §2
[11] = The compound was evaluated for the APTT value expressed as multiplies of control and was measured at the termination of the experiment (45 min later) in the rat model of arterial thrombosis at 30.0 dose (mg/kg); format: functional; method in brief: as §3
[12] = test system: Rattus norvegicus; assay: Percentage inhibition on venous stasis thrombosis in the rat at 0.05 dose (mg/kg); format: functional; method in brief: as §1
[13] = TThe compound was evaluated for the APTT value expressed as multiplies of control and was measured at the termination of the experiment (45 min later) in the rat model of arterial thrombosis at 1.0 dose (mg/kg); format: functional; method in brief: as §3
[14] = test system: Rattus norvegicus; assay: Percentage inhibition on the platelet accumulation in the rat model of Arterial thrombosis at 2.0 dose (mg/kg); format: functional; method in brief: as §2
[15] = molecular target: Plasminogen (Homo sapiens, UniProt P00747); assay: The compound was evaluated for the inhibitory activity against human plasmin
Chain of Plasminogen (P00747 97-580 limits assumed): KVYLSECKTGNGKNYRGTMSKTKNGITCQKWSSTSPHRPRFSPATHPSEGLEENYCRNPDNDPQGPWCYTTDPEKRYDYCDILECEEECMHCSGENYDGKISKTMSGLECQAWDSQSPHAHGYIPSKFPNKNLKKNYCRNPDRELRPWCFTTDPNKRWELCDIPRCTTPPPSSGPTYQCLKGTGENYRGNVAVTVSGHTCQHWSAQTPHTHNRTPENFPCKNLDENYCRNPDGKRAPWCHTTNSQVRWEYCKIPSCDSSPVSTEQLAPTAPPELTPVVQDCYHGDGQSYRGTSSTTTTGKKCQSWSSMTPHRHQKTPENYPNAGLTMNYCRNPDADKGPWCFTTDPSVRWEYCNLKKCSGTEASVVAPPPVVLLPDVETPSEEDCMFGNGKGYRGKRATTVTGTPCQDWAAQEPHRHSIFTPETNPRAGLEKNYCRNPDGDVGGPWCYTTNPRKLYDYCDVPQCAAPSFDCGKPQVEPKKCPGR
Chain of Plasminogen (P00747 581-810 limits assumed): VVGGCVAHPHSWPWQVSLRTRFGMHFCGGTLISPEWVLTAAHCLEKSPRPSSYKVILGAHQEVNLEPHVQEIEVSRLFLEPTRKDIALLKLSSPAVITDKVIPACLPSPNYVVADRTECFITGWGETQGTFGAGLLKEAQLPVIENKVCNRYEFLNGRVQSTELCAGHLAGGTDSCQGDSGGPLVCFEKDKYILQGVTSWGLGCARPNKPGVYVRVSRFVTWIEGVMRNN
Method in brief: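 Human plasmin, S-2251 chromogenic substrate, 0.05 M TRIS-HCl pH 8.4. Run like the thrombin assay: DMSO stock (final below 0.5%), initial rate at 405 nm over 30 s, substrate varied across a range. Ki was calculated from Lineweaver-Burk intercepts of control and inhibited curves.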

[16] = test system: Rattus norvegicus; assay: Percentage inhibition on the f fibrinogen accumulation in the rat model of Arterial thrombosis at 10.0 dose (mg/kg); format: functional; method in brief: as §2
[17] = test system: Rattus norvegicus; assay: Percentage inhibition on the platelet accumulation in the rat model of Arterial thrombosis at 10.0 dose (mg/kg); format: functional; method in brief: as §2
[18] = molecular target: T1, Trypsin II (Bos taurus, UniProt Q29463); assay: The compound was evaluated for the inhibitory activity against bovine trypsin
T1 sequence (Q29463 whole entry): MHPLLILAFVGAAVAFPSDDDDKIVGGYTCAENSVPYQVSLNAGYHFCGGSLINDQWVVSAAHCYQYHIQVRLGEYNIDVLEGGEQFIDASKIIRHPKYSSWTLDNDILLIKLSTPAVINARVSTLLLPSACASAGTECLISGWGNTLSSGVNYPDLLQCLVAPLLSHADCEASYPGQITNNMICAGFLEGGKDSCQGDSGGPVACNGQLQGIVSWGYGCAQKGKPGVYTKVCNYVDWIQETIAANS
Method in brief: (§4)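 Chromogenic assay run as for thrombin, with S-2222 (trypsin) or S-2586 (chymotrypsin) as substrate. Enzymes were bovine. Buffer was 0.05 M TRIS-HCl, pH 8.4. Compound stocks were in DMSO (final below 0.5%). Rate was read at 405 nm over 30 s. Ki came from double-reciprocal plots across a range of substrate concentrations.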

[19] = test system: Rattus norvegicus; assay: Percentage inhibition on the platelet accumulation in the rat model of Arterial thrombosis at 30.0 dose (mg/kg); format: functional; method in brief: as §2
[20] = molecular target: Chymotrypsinogen A (Bos taurus, UniProt P00766); assay: The compound was evaluated for the inhibitory activity against bovine Chymotrypsinogen; method in brief: as §4
[21] = The compound was evaluated for the APTT value expressed as multiplies of control and was measured at the termination of the experiment (45 min later) in the rat model of arterial thrombosis at 2.0 dose (mg/kg); format: functional; method in brief: as §3
[22] = test system: Rattus norvegicus; assay: Percentage inhibition on the f fibrinogen accumulation in the rat model of Arterial thrombosis at 1.0 dose (mg/kg); format: functional; method in brief: as §2
[23] = test system: Rattus norvegicus; assay: Percentage inhibition on venous stasis thrombosis in the rat at 1.0 dose (mg/kg); format: functional; method in brief: as §1
[24] = test system: Rattus norvegicus; assay: Percentage inhibition on the f fibrinogen accumulation in the rat model of Arterial thrombosis at 30.0 dose (mg/kg); format: functional; method in brief: as §2
[25] = test system: Rattus norvegicus; assay: Percentage inhibition on venous stasis thrombosis in the rat at 3.0 dose (mg/kg); format: functional; method in brief: as §1

For `CC1(C)CNc2c(cccc2S(=O)(=O)NC(CCCN=C(N)N)C(=O)N2CCC(CCO)CC2)C1` (stereo not given), the Inhibition [1] was 45.1%, the Inhibition [2] was 79.8% and the Inhibition [3] was 94.4% and 82% and 61.2%. The APTT [4] was 1.7, the Inhibition [5] was 95.2% and the Inhibition [6] was 58% and 36.4%. The Inhibition [7] was 3.5%, the IC200 [8] was 1.9 µM and the APTT [9] was 1.5 and 1.3. The Inhibition [10] was 28.8%, the APTT [11] was 2.5 and the Inhibition [12] was 2.3%. The APTT [13] was 1, the Inhibition [14] was 38.5% and the Ki [15] was 210 µM. For the same molecule, the Inhibition [16] was 45.5%, the Inhibition [17] was 68.3% and the Ki [18] was 7.1 µM. For the same molecule, the Inhibition [19] was 69.8%, the Ki [20] was greater than 83 µM and the APTT [21] was 1.5 and 1. The Inhibition [22] was 24.2%, the Inhibition [23] was 100% and 50% and the Inhibition [24] was 49.9%. The Inhibition [25] was 71.7%.

From ChEMBL document CHEMBL1132465, “Design and synthesis of thrombin inhibitors: analogues of MD-805 with reduced stereogenicity and improved potency” (J Med Chem, 1999)
